Results gathered from unrelated publications.
Each line is one published result; the experiments were not run side by side.
ABL1 Q252H phosphorylated: Tyrosine-protein kinase ABL1, phosphorylated (ABL1, Homo sapiens, UniProt P00519, Q252H)
ABL1 non-phosphorylated: Tyrosine-protein kinase ABL1, non-phosphorylated (ABL1, Homo sapiens, UniProt P00519)
ABL1: Tyrosine-protein kinase ABL1 (ABL1, Homo sapiens, UniProt P00519)
ABL1 phosphorylated: Tyrosine-protein kinase ABL1, phosphorylated (ABL1, Homo sapiens, UniProt P00519)

| SMILES | target | test | conditions | quantity | result |
| --- | --- | --- | --- | --- | --- |
| COc1ccc2[nH]c3c4[nH]c5ccc(OC)cc5c4c4c(c3c2c1)C(=O)NC4=O | Tyrosine-protein kinase ABL1 (ABL1, Homo sapiens, UniProt P00519, F317I) | binding | 1 µM | remaining binding | 87% |
| CCCCC(=O)Nc1ccc(-c2ccc3ncn(CCC)c(=O)c3c2)cn1 | ABL1 Q252H phosphorylated | binding, competition with immobilised ligand | 0.5 µM | remaining binding | 99% |
| N#Cc1ccc(NC(=O)Nc2ccccc2)cc1 | ABL1 non-phosphorylated | cell-free assay, competition with immobilised ligand | 25 µM | remaining binding | 83% |
| CC#CC(=O)N1CCC[C@H]1c1nc(-c2ccc(C(=O)Nc3ccccn3)cc2)c2c(N)nccn12 | ABL1 Q252H phosphorylated | enzyme activity, inhibitor | 1 µM | inhibition | 39% |
| CN1CCN(C(=O)c2ccc(NC(=O)Nc3ccc(N(C)c4ccnc(Nc5ccc(CS(C)(=O)=O)cc5)n4)cc3)cc2)CC1 | ABL1 non-phosphorylated | binding, competition with immobilised ligand | 1 µM | remaining binding | 9% |
| Cc1nc(Nc2ncc(C(=O)Nc3c(C)cccc3Cl)s2)cc(N2CC[C@@H](N)C2)n1 | ABL1 | enzyme activity, inhibitor | 1 nM | inhibition | 93% |
| C1=C/COCc2cc(ccc2OCCN2CCCC2)Nc2nccc(n2)-c2cccc(c2)COC/1 | Tyrosine-protein kinase ABL1 (ABL1, Homo sapiens, UniProt P00519, Q252H) | binding | 0.1 µM | remaining binding | 15% |
| [2H]c1cc(C)c(NC(=O)c2cnc(Nc3cc(N4CC[C@@H](N)C4)nc(C)n3)s2)c(Cl)c1 | ABL1 | enzyme activity, inhibitor | 1 nM | inhibition | 86% |
| C=CC(=O)N1CCC([C@@H]2CCNc3c(C(N)=O)c(-c4ccc(Oc5ccccc5)cc4)nn32)CC1 | Tyrosine-protein kinase ABL1, phosphorylated (ABL1, Homo sapiens, UniProt P00519, F317I) | enzyme activity, inhibitor | 1 µM | inhibition | 27% |
| Cc1ccc(NC(=O)c2ccnc(C(F)(F)F)c2)cc1-c1cc(OCCO)nc(N2CCOCC2)c1 | Tyrosine-protein kinase ABL1 (ABL1, Homo sapiens, UniProt P00519, Y253F) | binding | 1 µM | remaining binding | 100% |
| [2H]c1cc(C)c(NC(=O)c2cnc(Nc3cc(N4CCCCC4)nc(C)n3)s2)c(Cl)c1 | ABL1 | enzyme activity, inhibitor | 10 nM | inhibition | > 90% |
| CO[C@@H]1[C@H](N(C)C(=O)c2ccccc2)C[C@H]2O[C@]1(C)n1c3ccccc3c3c4c(c5c6ccccc6n2c5c31)C(=O)NC4 | ABL1 phosphorylated | enzyme activity, inhibitor | 1 µM | inhibition | 31% |
| Cc1nc(Nc2ncc(C(=O)Nc3c(C)cccc3Cl)s2)cc(N2CC[C@H](O)C2)n1 | ABL1 | enzyme activity, inhibitor | 1 nM | inhibition | 86% |
| C[C@H]1CC[C@H](n2c3cnccc3c3cnc(Nc4ccc5c(n4)CCN(C(=O)CO)C5)nc32)CC1 | ABL1 phosphorylated | binding, competition with immobilised ligand | 1 µM | remaining binding | 100% |
| [2H]c1cc(C)c(NC(=O)c2cnc(Nc3cc(N4CC[C@@H](O)C4)nc(C)n3)s2)c(Cl)c1 | ABL1 | enzyme activity, inhibitor | 1 nM | inhibition | 87% |
| COc1ccc2oc(-c3ccc4nc(N)oc4c3)c/c(=N\c3ccccc3NC(=O)CCN)c2c1 | Tyrosine-protein kinase ABL1 (ABL1, Homo sapiens, UniProt P00519, M351T) | cell-free assay | 1 µM | remaining signal | 100% |
